From ChEMBL document CHEMBL2034930, “Alkylidene branched lupane derivatives: synthesis and antitumor activity” (Eur J Med Chem, 2012)
The source made the active and inactive calls. The calls are words filed in the database; no cut-off is given here.

Assays:
[1] = Solubility of the compound in water; assay type: physicochemical; conditions: buffer
DLD-1 = test: Cytotoxicity against human DLD1 cells after 96 hrs by SRB assay; assay type: functional, cell-based
Outline: (§1)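 Cells exposed to test compounds for 96 h, then viable cells measured by sulforhodamine B staining as a percentage of untreated controls. IC50 read from dose-response curves, averaged over at least three independent experiments. Compounds tested free and also encapsulated in soybean-lecithin liposomes extruded through a 100 nm polycarbonate membrane (hydrodynamic diameter 70-120 nm, Z-average 105 nm, encapsulation >96% by HPLC).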

HT-29 = test: Cytotoxicity against human HT-29 cells after 96 hrs by SRB assay; assay type: functional, cell-based; outline: as §1
A2780 = test: Cytotoxicity against human A2780 cells after 96 hrs by SRB assay; assay type: functional, cell-based; outline: as §1
HCT-116 = test: Cytotoxicity against human HCT116 cells after 96 hrs by SRB assay; assay type: functional, cell-based; outline: as §1
[2] = Cytotoxicity against human Lipo cells after 96 hrs by SRB assay; assay type: functional, cell-based; outline: as §1
8505C = test: Cytotoxicity against human 8505C cells after 96 hrs by SRB assay; assay type: functional, cell-based; outline: as §1
SW-1736 = test: Cytotoxicity against human SW1736 cells after 96 hrs by SRB assay; assay type: functional, cell-based; outline: as §1
NIH3T3 = test: Cytotoxicity against mouse NIH/3T3 cells after 96 hrs by SRB assay; assay type: cell-based; conditions: NIH3T3, 96 h; outline: as §1
[3] = Cytotoxicity against human A253 cells after 96 hrs by SRB assay; assay type: functional, cell-based; outline: as §1
MCF7 = test: Cytotoxicity against human MCF7 cells after 96 hrs by SRB assay; assay type: functional, cell-based; outline: as §1
[4] = Cytotoxicity against human 518A2 cells after 96 hrs by SRB assay; assay type: functional, cell-based; outline: as §1
SW480 [5] = test: Cytotoxicity against human SW480 cells after 96 hrs by SRB assay; assay type: functional, cell-based; outline: as §1
HCT-8 = test: Cytotoxicity against human HCT8 cells after 96 hrs by SRB assay; assay type: functional, cell-based; outline: as §1
A549 [6] = test: Cytotoxicity against human A549 cells after 96 hrs by SRB assay; assay type: functional, cell-based; outline: as §1
A-431 = test: Cytotoxicity against human A431 cells after 96 hrs by SRB assay; assay type: functional, cell-based; outline: as §1
FaDu = test: Cytotoxicity against human FADU cells after 96 hrs by SRB assay; assay type: functional, cell-based; outline: as §1
A549 [7] = test: Induction of apoptosis in human A549 cells at 0.8 uM by acridine orange/ethidium bromide staining; assay type: functional, cell-based
SW480 [8] = test: Induction of apoptosis in human SW480 cells assessed as DNA laddering at 6 uM after 24 hrs; assay type: functional, cell-based
[9] = Homo sapiens, DLD-1, 96 h, read-out: IC50
[10] = Homo sapiens, HT-29, 96 h, read-out: IC50
[11] = Homo sapiens, A2780, 96 h, read-out: IC50
[12] = Homo sapiens, HCT-116, 96 h, read-out: IC50
[13] = Homo sapiens, Lipo, 96 h, read-out: IC50
[14] = Homo sapiens, 8505C, 96 h, read-out: IC50
[15] = Homo sapiens, SW-1736, 96 h, read-out: IC50
[16] = Homo sapiens, A253, 96 h, read-out: IC50
[17] = Homo sapiens, MCF7, 96 h, read-out: IC50
[18] = Homo sapiens, 518A2, 96 h, read-out: IC50
[19] = Homo sapiens, SW480, 96 h, read-out: IC50
[20] = Homo sapiens, HCT-8, 96 h, read-out: IC50
[21] = Homo sapiens, A549, 96 h, read-out: IC50
[22] = Homo sapiens, A-431, 96 h, read-out: IC50
[23] = Homo sapiens, FaDu, 96 h, read-out: IC50

Structure (SMILES): C=C(C)[C@@H]1CC[C@]2(C(=O)O)CC[C@]3(C)[C@H](CC[C@@H]4[C@@]5(C)CCC(=O)C(C)(C)[C@@H]5CC[C@]43C)[C@@H]12 [BETUNOLIC ACID]
- solubility [1]: Insoluble

Structure (SMILES): C=C1C[C@]2(C)[C@H]3CC[C@@H]4[C@H]5[C@H](C(=C)C)CC[C@]5(C=O)CC[C@@]4(C)[C@]3(C)CC[C@H]2C(C)(C)C1=O
- IC50 (DLD-1; [9]): 3.7 µM
- IC50 (HT-29; [10]): 7.1 µM
- IC50 (A2780; [11]): 1.3 µM
- IC50 (HCT-116; [12]): 3.2 µM
- IC50 [2, 13]: 2.7 µM
- IC50 (8505C; [14]): 1.3 µM
- IC50 (SW-1736; [15]): 2.1 µM
- IC50 (NIH3T3): 4.7 µM
- solubility [1]: Insoluble
- IC50 [3, 16]: 1 µM
- IC50 (MCF7; [17]): 2.1 µM
- IC50 [4, 18]: 3.8 µM
- IC50 (SW480 [5]; [19]): 2.7 µM
- IC50 (HCT-8; [20]): 7.1 µM
- IC50 (A549 [6]; [21]): 1.8 µM
- IC50 (A-431; [22]): 3 µM
- IC50 (FaDu; [23]): 5.1 µM

Structure (SMILES): C=C1C[C@]2(C)[C@H]3CC[C@@H]4[C@H]5[C@H](C(=C)C)CC[C@]5(C(=O)OC)CC[C@@]4(C)[C@]3(C)CC[C@H]2C(C)(C)C1=O
- IC50 (DLD-1; [9]): 6.4 µM
- Activity (A549 [7]): Active
- IC50 (HT-29; [10]): 5.9 µM
- IC50 (A2780; [11]): 5.1 µM
- IC50 (HCT-116; [12]): 4.5 µM
- IC50 [2, 13]: 4.6 µM
- Activity (SW480 [8]): Active
- IC50 (8505C; [14]): 5 µM
- IC50 (SW-1736; [15]): 4.9 µM
- IC50 (NIH3T3): 4.9 µM
- solubility [1]: Insoluble
- IC50 [3, 16]: 4 µM
- IC50 (MCF7; [17]): 4.4 µM
- IC50 [4, 18]: 4.2 µM
- IC50 (SW480 [5]; [19]): 4.5 µM
- IC50 (HCT-8; [20]): 9 µM
- IC50 (A549 [6]; [21]): 5.1 µM
- IC50 (A-431; [22]): 4.9 µM
- IC50 (FaDu; [23]): 7.7 µM

Structure (SMILES): C=C(C)[C@@H]1CC[C@]2(CO)CC[C@]3(C)[C@H](CC[C@@H]4[C@@]5(C)CC[C@H](O)C(C)(C)[C@@H]5CC[C@]43C)[C@@H]12 [BETULIN]
- solubility [1]: Insoluble

Structure (SMILES): C=C(C)[C@@H]1CC[C@]2(C(=O)OC)CC[C@]3(C)[C@H](CC[C@@H]4[C@@]5(C)CCC(=O)C(C)(C)[C@@H]5CC[C@]43C)[C@@H]12 [METHYL BETULONATE]
- solubility [1]: Insoluble

Structure (SMILES): C=C(C)[C@@H]1CC[C@]2(C(=O)OC)CC[C@]3(C)[C@H](CC[C@@H]4[C@@]5(C)C[C@@H](CC[N+](=O)[O-])C(=O)C(C)(C)[C@@H]5CC[C@]43C)[C@@H]12
- solubility [1]: Insoluble

Structure (SMILES): C=C(C)[C@@H]1CC[C@]2(C(=O)OC)CC[C@]3(C)[C@H](CC[C@@H]4[C@@]5(C)C/C(=C\C)C(=O)C(C)(C)[C@@H]5CC[C@]43C)[C@@H]12
- IC50 (DLD-1; [9]): > 30 µM
- IC50 (HT-29; [10]): > 30 µM
- IC50 (A2780; [11]): 16.1 µM
- IC50 (HCT-116; [12]): 24 µM
- IC50 [2, 13]: 27.8 µM
- IC50 (8505C; [14]): 26.4 µM
- IC50 (SW-1736; [15]): 21.9 µM
- IC50 (NIH3T3): 29.1 µM
- solubility [1]: Insoluble
- IC50 [3, 16]: 21.6 µM
- IC50 (MCF7; [17]): 27.2 µM
- IC50 [4, 18]: > 30 µM
- IC50 (SW480 [5]; [19]): 16 µM
- IC50 (HCT-8; [20]): 17.2 µM
- IC50 (A549 [6]; [21]): > 30 µM
- IC50 (A-431; [22]): 26.4 µM
- IC50 (FaDu; [23]): 22.4 µM

Structure (SMILES): C=C/C=C1/C[C@]2(C)[C@H]3CC[C@@H]4[C@H]5[C@H](C(=C)C)CC[C@]5(C(=O)OC)CC[C@@]4(C)[C@]3(C)CC[C@H]2C(C)(C)C1=O
- IC50 (DLD-1; [9]): 14.2 µM
- IC50 (HT-29; [10]): 10.9 µM
- IC50 (A2780; [11]): 11.2 µM
- IC50 (HCT-116; [12]): 14.6 µM
- IC50 [2, 13]: 11.6 µM
- IC50 (8505C; [14]): 11.3 µM
- IC50 (SW-1736; [15]): 15 µM
- IC50 (NIH3T3): 13.1 µM
- solubility [1]: Insoluble
- IC50 [3, 16]: 10.4 µM
- IC50 (MCF7; [17]): 11.2 µM
- IC50 [4, 18]: 11.5 µM
- IC50 (SW480 [5]; [19]): 10.5 µM
- IC50 (HCT-8; [20]): 14 µM
- IC50 (A549 [6]; [21]): 13 µM
- IC50 (A-431; [22]): 13 µM
- IC50 (FaDu; [23]): 17 µM

Structure (SMILES): C=C(C)[C@@H]1CC[C@]2(C(=O)OC)CC[C@]3(C)[C@H](CC[C@@H]4[C@@]5(C)C[C@@H](CS(=O)(=O)CCO)C(=O)C(C)(C)[C@@H]5CC[C@]43C)[C@@H]12
- IC50 (DLD-1; [9]): 4.4 µM
- IC50 (HT-29; [10]): 2.5 µM
- IC50 (A2780; [11]): 2.6 µM
- IC50 (HCT-116; [12]): 2.8 µM
- IC50 [2, 13]: 2.7 µM
- IC50 (8505C; [14]): 3.4 µM
- IC50 (SW-1736; [15]): 3.3 µM
- IC50 (NIH3T3): 3.2 µM
- solubility [1]: Insoluble
- IC50 [3, 16]: 2.5 µM
- IC50 (MCF7; [17]): 2.6 µM
- IC50 [4, 18]: 2.6 µM
- IC50 (SW480 [5]; [19]): 2.6 µM
- IC50 (HCT-8; [20]): 4 µM
- IC50 (A549 [6]; [21]): 3.3 µM
- IC50 (A-431; [22]): 2.8 µM
- IC50 (FaDu; [23]): 3.8 µM

Structure (SMILES): C=C(C)[C@@H]1CC[C@]2(C(=O)OC)CC[C@]3(C)[C@H](CC[C@@H]4[C@@]5(C)C[C@@]6(CCN=N6)C(=O)C(C)(C)[C@@H]5CC[C@]43C)[C@@H]12
- IC50 (DLD-1; dld-1): > 30 µM
- IC50 (HT-29; ht-29): > 30 µmol
- IC50 (A2780; a2780): > 30 µM
- IC50 (HCT-116; hct-116): > 30 µmol
- IC50 ([2]; lipo): > 30 µmol
- IC50 (8505C; 8505c): > 30 µM
- IC50 (SW-1736; sw-1736): > 30 µmol
- solubility [1]: Insoluble
- IC50 ([3]; a253): > 30 µM
- IC50 (MCF7; mcf7): > 30 µmol
- IC50 ([4]; 518a2): > 30 µM
- IC50 (SW480 [5]; sw480): > 30 µmol
- IC50 (HCT-8; hct-8): > 30 µmol
- IC50 (A549 [6]; a549): > 30 µM
- IC50 (A-431; a-431): > 30 µM
- IC50 (FaDu; fadu): > 30 µM

Structure (SMILES): C=C(C)[C@@H]1CC[C@]2(C=O)CC[C@]3(C)[C@H](CC[C@@H]4[C@@]5(C)CCC(=O)C(C)(C)[C@@H]5CC[C@]43C)[C@@H]12 [BETULONAL]
- solubility [1]: Insoluble

Structure (SMILES): C=C1C[C@]2(C)[C@H]3CC[C@@H]4[C@H]5[C@H](C(=C)C)CC[C@]5(C(=O)N5CCSCC5)CC[C@@]4(C)[C@]3(C)CC[C@H]2C(C)(C)C1=O
- IC50 (DLD-1; [9]): 1.5 µM
- IC50 (HT-29; [10]): 1.6 µM
- IC50 (A2780; [11]): 1 µM
- IC50 (HCT-116; [12]): 1.3 µM
- IC50 [2, 13]: 1.5 µM
- IC50 (8505C; [14]): 1.5 µM
- IC50 (SW-1736; [15]): 1.5 µM
- IC50 (NIH3T3): 1.9 µM
- solubility [1]: Insoluble
- IC50 [3, 16]: 1.4 µM
- IC50 (MCF7; [17]): 1.4 µM
- IC50 [4, 18]: 1.5 µM
- IC50 (SW480 [5]; [19]): 1.5 µM
- IC50 (HCT-8; [20]): 1.5 µM
- IC50 (A549 [6]; [21]): 1.5 µM
- IC50 (A-431; [22]): 1.4 µM
- IC50 (FaDu; [23]): 1.6 µM
